Reference: ChEMBL document CHEMBL3779804, “Novel Ferroptosis Inhibitors with Improved Potency and ADME Properties” (J Med Chem, 2016)
≈ marks a conversion by molar mass, not a printed value.

Tests used:
[1] = Antiferroptotic activity in human IMR32 neuroblastoma cells assessed as inhibition of erastin-induced cell death preincubated for 1 hr before erastin stimulation and measured after 13 hrs by fluorescence plate reader method; assay type: functional; conditions: IMR-32
In short: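 Human IMR-32 neuroblastoma cells seeded at 25,000/well, next day pretreated 1 h in triplicate with a 1/3 dilution series (5 μM to 0.68 nM) plus Sytox Green (1.6 μM), then stimulated with erastin (10 μM). Sytox Green fluorescence (ex 485/em 520 nm) read after 13 h; Triton-X100 (0.05%) lysis as 100% death reference; % death background-corrected; IC50 determined.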

[2] = Kinetic solubility of the compound in PBS buffer at pH 7.4 after 2 hrs at 37 deg C by turbidimetric analysis; assay type: physicochemical; conditions: read-out: Kinetic_solubility
In short: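 Turbidimetric kinetic solubility by UV-vis reading; final test concentrations 3.125–200 μM, from DMSO solution diluted into 10 mM PBS pH 7.4.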

[3] = Half life in human liver microsomes by LC/MS/MS analysis; assay type: ADME
In short: (§1)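 Compound incubated with liver microsomes (CYP450 and other NADP-dependent enzymes); parent loss monitored and expressed as half-life in min.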

[4] = Half life in mouse liver microsomes by LC/MS/MS analysis; assay type: ADME; in short: as §1
[5] = Stability in human plasma assessed as percentage recovery after 6 hrs by LC/MS/MS analysis; assay type: ADME, cell-free; conditions: read-out: Drug recovery
In short: (§2)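 Compound incubated in plasma up to 6 h; result given as percentage of parent compound remaining.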

[6] = Stability in mouse plasma assessed as percentage recovery after 6 hrs by LC/MS/MS analysis; assay type: ADME, cell-free; conditions: read-out: Drug recovery; in short: as §2
[7] = Antiferroptotic activity in human HT1080 cells assessed as inhibition of erastin-induced cell death by Alamar blue assay; assay type: functional, cell-based; conditions: HT-1080
[8] = Antiferroptotic activity in human HT1080 cells assessed as inhibition of erastin-induced cell death; assay type: functional, cell-based; conditions: HT-1080
[9] = Antiferroptotic activity in human HT1080 cells assessed as inhibition of erastin-induced cell death by cell based assay; assay type: functional; conditions: HT-1080
[10] = Half life in C57BL/6 mouse plasma; assay type: ADME, cell-free
[11] = Intrinsic clearance in C57BL/6 mouse liver microsomes; assay type: ADME

Structure (SMILES) | IC50 [1] [nM] | further results
COC(=O)c1ccc(NC2CCCCC2)c(N)c1 | 34 | –
CCNS(=O)(=O)c1ccc(NC2C3CC4CC(C3)CC2C4)c(NCc2ccncc2)c1 (centres undefined) | 3.9 | solubility kinetic at 2 h [2]: 12.5 µM (≈ 5.51 µg/mL); half-life [3]: 64 min; half-life [4]: 26 min; remaining at 6 h [5]: 100%; remaining at 6 h [6]: 100%
CCNC(=O)c1ccc(NC2CCCCC2)c(NCc2ccncc2)c1 | 26 | –
CCNC(=O)c1ccc(NC2C3CC4CC(C3)CC2C4)c(N)c1 (centres undefined) | 14 | –
CCNS(=O)(=O)c1ccc(NC2CC2)c(NCc2ccccc2)c1 | 61 | –
CNS(=O)(=O)c1ccc(NC2CCCCC2)c(N)c1 | 76 | –
CCNS(=O)(=O)c1ccc(NC2CC2)c(NCc2ccncc2)c1 | 128 | –
CC(C)(C)NS(=O)(=O)c1ccc(NC2CCCCC2)c(N)c1 | 27 | –
CCNC(=O)c1ccc(NC2CCCCC2)c(N)c1 | 88 | –
CC(C)(C)NS(=O)(=O)c1ccc(NC2C3CC4CC(C3)CC2C4)c(NCc2ccncc2)c1 (centres undefined) | 5.2 | –
CCNC(=O)c1ccc(NC2C3CC4CC(C3)CC2C4)c(NCc2ccccc2)c1 (centres undefined) | 6.5 | –
CC(C)(C)NS(=O)(=O)c1ccc(NC2CCCCC2)c(NCc2ccccc2)c1 | 6.2 | –
CCNS(=O)(=O)c1ccc(NC2C3CC4CC(C3)CC2C4)c(NCc2ccccc2)c1 (centres undefined) | 3.5 | solubility kinetic at 2 h [2]: 12.5 µM (≈ 5.5 µg/mL); half-life [3]: 36 min; half-life [4]: 31 min; remaining at 6 h [5]: 100%; remaining at 6 h [6]: 99.4%
CNS(=O)(=O)c1ccc(NC2C3CC4CC(C3)CC2C4)c(N)c1 (centres undefined) | 11 | –
CCNS(=O)(=O)c1ccc(NC2CC3CCC2C3)c(NCc2ccncc2)c1 (centres undefined) | 9.4 | –
CCNS(=O)(=O)c1ccc(NC2CC3CCC2C3)c(N)c1 (centres undefined) | 28 | –
CNS(=O)(=O)c1ccc(NC2CCCCC2)c(NCc2ccncc2)c1 | 15 | –
Nc1cc(C(=O)O)ccc1NC1CCCCC1 | 210 | –
CCOC(=O)c1ccc(NC2CCCCC2)c(N)c1 | 18 | solubility kinetic at 2 h [2]: > 200 µM; half-life [3]: 6.9 min; half-life [4]: 1.9 min; remaining at 6 h [5]: 100%; remaining at 6 h [6]: 0%; IC50 [7]: 95 nM
CNS(=O)(=O)c1ccc(NC2C3CC4CC(C3)CC2C4)c(NCc2ccccc2)c1 (centres undefined) | 4.9 | –
CCNS(=O)(=O)c1ccc(NC2CC3CCC2C3)c(NCc2ccccc2)c1 (centres undefined) | 3 | –

Structure (SMILES) | IC50 [1] [nM] | further results
CCNS(=O)(=O)c1ccc(NC2CCCC2)c(NCc2ccncc2)c1 | 36 | –
CCNS(=O)(=O)c1ccc(NC2CCCC2)c(N)c1 | 82 | –
CCNS(=O)(=O)c1ccc(NC2CCCC2)c(NCc2ccccc2)c1 | 8.2 | –
CCNC(=O)c1ccc(NC2CCCCC2)c(NCc2ccccc2)c1 | 21 | –
CCOC(=O)c1ccc(NC2CCCCC2)c(NCc2ccccc2)c1 | – | IC50 [8]: 6 nM
CCNS(=O)(=O)c1ccc(NC2CCCCCCC2)c(N)c1 | 9.3 | –
CCNS(=O)(=O)c1ccc(NC2C3CC4CC(C3)CC2C4)c(N)c1 (centres undefined) | 17 | –
CCNS(=O)(=O)c1ccc(NC2CCCCC2)c(NCc2ccccc2)c1 | 4 | solubility kinetic at 2 h [2]: 12.5 µM (≈ 4.84 µg/mL); half-life [3]: 88 min; half-life [4]: 187 min; remaining at 6 h [5]: 100%; remaining at 6 h [6]: 98.6%
CC(C)(C)NS(=O)(=O)c1ccc(NC2CCCCC2)c(NCc2ccncc2)c1 | 11 | –
CCNS(=O)(=O)c1ccc(NC2CCCCC2)c(NCc2ccncc2)c1 | 23 | –
CNS(=O)(=O)c1ccc(NC2C3CC4CC(C3)CC2C4)c(NCc2ccncc2)c1 (centres undefined) | 6.4 | –
CCNS(=O)(=O)c1ccc(NC2CCCCC2)c(N)c1 | 67 | solubility kinetic at 2 h [2]: 12.5 µM (≈ 3.72 µg/mL); half-life [3]: 37 min; half-life [4]: 31 min; remaining at 6 h [5]: 81.9%; remaining at 6 h [6]: 86.2%
CCNS(=O)(=O)c1ccc(NC2CC2)c(N)c1 | 76 | –
CC(C)(C)OC(=O)c1ccc(NC23CC4CC(CC(C4)C2)C3)c(/N=C\c2cncnc2)c1 | – | IC50 [9]: 350 nM; half-life [10]: ≥ 120 min; CLH [11]: < 0.5 mL/min/g
CNS(=O)(=O)c1ccc(NC2CCCCC2)c(NCc2ccccc2)c1 | 3.7 | –
CC(C)(C)NS(=O)(=O)c1ccc(NC2C3CC4CC(C3)CC2C4)c(NCc2ccccc2)c1 (centres undefined) | 3.4 | –
CCNS(=O)(=O)c1ccc(NC2CCCCCCC2)c(NCc2ccccc2)c1 | 2.4 | –
CCNS(=O)(=O)c1ccc(NC2CCCCCCC2)c(NCc2ccncc2)c1 | 22 | –
CC(C)(C)NS(=O)(=O)c1ccc(NC2C3CC4CC(C3)CC2C4)c(N)c1 (centres undefined) | 6 | –
CCNC(=O)c1ccc(NC2C3CC4CC(C3)CC2C4)c(NCc2ccncc2)c1 (centres undefined) | 3.4 | solubility kinetic at 2 h [2]: 25 µM (≈ 10.1 µg/mL); half-life [3]: 16 min; half-life [4]: 30 min; remaining at 6 h [5]: 100%; remaining at 6 h [6]: 100%
